Data from ChEMBL document CHEMBL5257120 (Bioorg Med Chem, 2023).
Calls of active or inactive are those of the source. No cut-off for these calls is given here.

Legend:
[1] = species: Homo sapiens; assay: Selectivity ratio, ratio of inhibition of HDAC in human HeLa nuclear extract assessed as residual activity to inhibition of human recombinant HDAC6 assessed as residual activity
Summary of the method: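 Compounds at 20 μM tested by fluorometric assay on HeLa nuclear extract (class I/II HDACs) and on human recombinant HDAC6. Residual activity is expressed relative to untreated control. Selectivity is the ratio of PanHDAC to HDAC6 residual activity: ≥7 high, 2.5–6.9 moderate, <2.5 low.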

[2] = Antiinflammatory activity in mouse peritoneal macrophage assessed as inhibition of LPS-induced TNFalpha production at 10 ug/ml relative to control; type: functional; parameters: scale not given: the % may be the effect or the level left; settings: dose 10 µg/ml
[3] = Hepatotoxicity in Swiss albino mouse assessed as alkaline phosphatase level at 300 mg/kg, po administered for 7 days (reference value: 260.10 +/- 26.76 U/L); type: toxicity, organism-based; settings: in vivo, 168 h, time 7 day
Summary of the method: (§1)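 Single acute oral dose (5, 50, 300 or 1000 mg/kg) given to Swiss albino mice, n = 6, with 7-day observation. At the end, haematological and serum biochemical parameters were measured. Compared with untreated controls; mean ± SE, ANOVA, p < 0.05.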

[4] = Toxicity in Swiss albino mouse assessed as change in absolute kidney weight at 5 to 1000 mg/kg, po administered for 7 days; type: organism-based; settings: in vivo, 168 h, dose 5-1000 mg/kg, time 7 day
[5] = Toxicity in Swiss albino mouse assessed as WBC level at 5 mg/kg, po administered for 7 days (reference value: 5.29 +/- 0.51 10^3/mm3); type: organism-based; settings: in vivo, 168 h, time 7 day
[6] = Toxicity in Swiss albino mouse assessed as WBC level at 50 mg/kg, po administered for 7 days (reference value: 5.29 +/- 0.51 10^3/mm3); type: organism-based; settings: in vivo, 168 h, time 7 day
[7] = molecular target: Tubulin (Homo sapiens) (UniProt P68371+Q9H4B7+P0DPH7+P68366+Q13509+Q71U36+P04350+Q3ZCM7+P07437+P68363+Q9BQE3+Q6PEY2+Q13885+Q9BVA1+Q9BUF5); assay: Induction of microtubule stabilization in human HeLa cells assessed as effect on cellular cytoskeletal network of tubulin at 5 to 10 uM incubated for 4 hrs by Alexa Fluor 488 staining based confocal microscopic analysis; type: cell-based; settings: dose 5-10 µM
Summary of the method: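 HeLa cells treated for 4 h at 5 and 10 μM. Microtubules immunostained with Alexa Fluor 488-conjugated anti-β-tubulin and imaged by confocal microscopy with a 60× Plan Apochromat objective. References: paclitaxel 5 nM, podophyllotoxin 5 μM.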

[8] = system: K562; assay: Cytotoxicity against human K562 cells incubated for 72 hrs by Sulphorhodamine assay; type: functional, cell-based; settings: K562, 72 h
[9] = Hepatotoxicity in Swiss albino mouse assessed as serum protein level at 50 mg/kg, po administered for 7 days (reference value: 5.73 +/- 0.21 mg/ml); type: toxicity, organism-based; settings: in vivo, 168 h, time 7 day; summary of the method: as §1
[10] = Toxicity in Swiss albino mouse assessed as change in body weight at 5 mg/kg, po administered for 7 days (reference value: 29.35 +/- 0.57 g); type: organism-based; settings: in vivo, 168 h, time 7 day
[11] = Hepatotoxicity in Swiss albino mouse assessed as SGPT level at 5 mg/kg, po administered for 7 days (reference value: 17.01 +/- 2.33 U/L); type: toxicity, organism-based; settings: in vivo, 168 h, time 7 day; summary of the method: as §1
[12] = Antiinflammatory activity in mouse peritoneal macrophage assessed as reduction in LPS-induced TNFalpha production at 1 ug/ml; type: functional; settings: dose 1 µg/ml
[13] = Toxicity in Swiss albino mouse assessed as cholesterol level at 1000 mg/kg, po administered for 7 days (reference value: 140.17 +/- 3.76 mg/dl); type: organism-based; settings: in vivo, 168 h, time 7 day
[14] = Toxicity in Swiss albino mouse assessed as change in relative lungs weight at 5 to 1000 mg/kg, po administered for 7 days; type: organism-based; settings: in vivo, 168 h, dose 5-1000 mg/kg, time 7 day
[15] = Toxicity in Swiss albino mouse assessed as change in absolute lungs weight at 5 to 1000 mg/kg, po administered for 7 days; type: organism-based; settings: in vivo, 168 h, dose 5-1000 mg/kg, time 7 day
[16] = Antiinflammatory activity in mouse peritoneal macrophage assessed as inhibition of LPS-induced IL6 production at 1 ug/ml relative to control; type: functional; parameters: scale not given: the % may be the effect or the level left; settings: dose 1 µg/ml
[17] = Antiinflammatory activity in mouse peritoneal macrophage assessed as inhibition of LPS-induced IL6 production at 10 ug/ml relative to control; type: functional; parameters: scale not given: the % may be the effect or the level left; settings: dose 10 µg/ml
[18] = Hepatotoxicity in Swiss albino mouse assessed as albumin level at 300 mg/kg, po administered for 7 days (reference value: 4.12 +/- 0.17 g/dl); type: toxicity, organism-based; settings: in vivo, 168 h, time 7 day; summary of the method: as §1
[19] = Toxicity in Swiss albino mouse assessed as triglyceride level at 300 mg/kg, po administered for 7 days (reference value: 136.88 +/- 3.12 mg/dl); type: organism-based; settings: in vivo, 168 h, time 7 day
[20] = Hepatotoxicity in Swiss albino mouse assessed as SGOT level at 5 mg/kg, po administered for 7 days (reference value: 31.51 +/- 6.31 U/L); type: toxicity, organism-based; settings: in vivo, 168 h, time 7 day; summary of the method: as §1
[21] = Renal toxicity in Swiss albino mouse assessed as creatinine level at 5 mg/kg, po administered for 7 days (reference value: 0.76 +/- 0.06 mg/dl); type: organism-based; settings: in vivo, 168 h, time 7 day; summary of the method: as §1
[22] = Toxicity in Swiss albino mouse assessed as WBC level at 300 mg/kg, po administered for 7 days (reference value: 5.29 +/- 0.51 10^3/mm3); type: organism-based; settings: in vivo, 168 h, time 7 day
[23] = Toxicity in Swiss albino mouse assessed as RBC level at 300 mg/kg, po administered for 7 days (reference value: 7.13 +/- 0.40 million/mm3); type: organism-based, Erythrocyte; settings: in vivo, 168 h, time 7 day; summary of the method: as §1
[24] = Toxicity in Swiss albino mouse assessed as change in absolute heart weight at 5 to 1000 mg/kg, po administered for 7 days; type: organism-based; settings: in vivo, 168 h, dose 5-1000 mg/kg, time 7 day
[25] = Hepatotoxicity in Swiss albino mouse assessed as serum protein level at 300 mg/kg, po administered for 7 days (reference value: 5.73 +/- 0.21 mg/ml); type: toxicity, organism-based; settings: in vivo, 168 h, time 7 day; summary of the method: as §1
[26] = Toxicity in Swiss albino mouse assessed as change in relative brain weight at 5 to 1000 mg/kg, po administered for 7 days; type: organism-based; settings: in vivo, 168 h, dose 5-1000 mg/kg, time 7 day
[27] = Hepatotoxicity in Swiss albino mouse assessed as SGOT level at 300 mg/kg, po administered for 7 days (reference value: 31.51 +/- 6.31 U/L); type: toxicity, organism-based; settings: in vivo, 168 h, time 7 day; summary of the method: as §1
[28] = Toxicity in Swiss albino mouse assessed as change in relative liver weight at 5 to 1000 mg/kg, po administered for 7 days; type: organism-based; settings: in vivo, 168 h, dose 5-1000 mg/kg, time 7 day
[29] = Toxicity in Swiss albino mouse assessed as change in relative spleen weight at 5 to 1000 mg/kg, po administered for 7 days; type: organism-based; settings: in vivo, 168 h, dose 5-1000 mg/kg, time 7 day
[30] = Hepatotoxicity in Swiss albino mouse assessed as alkaline phosphatase level at 50 mg/kg, po administered for 7 days (reference value: 260.10 +/- 26.76 U/L); type: toxicity, organism-based; settings: in vivo, 168 h, time 7 day; summary of the method: as §1
[31] = Selectivity index, ratio of IC50 for african green monkey Vero cells to IC50 for human K562 cells; type: toxicity; settings: Vero cells versus K562 cells, read-out: Ratio IC50
[32] = Toxicity in Swiss albino mouse assessed as triglyceride level at 1000 mg/kg, po administered for 7 days (reference value: 136.88 +/- 3.12 mg/dl); type: organism-based; settings: in vivo, 168 h, time 7 day
[33] = Toxicity in Swiss albino mouse assessed as change in absolute brain weight at 5 to 1000 mg/kg, po administered for 7 days; type: organism-based; settings: in vivo, 168 h, dose 5-1000 mg/kg, time 7 day

COc1cc(C2/C(=C/c3ccc(/C=C/C(=O)NO)cc3)C(=O)c3cc(OC)c(OC)c(OC)c32)cc(OC)c1OC (stereo not drawn)
Ratio [1]: < 0.5 | Activity [2]: 29.22% | Activity [3]: 238.88 U/L | Activity [4]: Non-Toxic | Activity [5]: 5.01 10^3/mm3 | Activity [6]: 4.34 10^3/mm3 | Activity [7]: Active | IC50 [8]: 3.27 µM | Activity [9]: 5.64 mg/mL | Activity [10]: 28.17 g | Activity [11]: 16.79 U/L | Activity [12]: 1019.21 pg/mL | Activity [13]: 157.22 mg/dL | Activity [14]: Non-Toxic | Activity [15]: Non-Toxic | Activity [16]: 13.14% | Activity [17]: 27.01% | Activity [18]: 4.46 g/dL | Activity [19]: 127.18 mg/dL | Activity [20]: 28.87 U/L | Activity [21]: 0.58 mg/dL | Activity [22]: 5.75 10^3/mm3 | Activity [23]: 8.48 million/mm3 | Activity [24]: Non-Toxic | Activity [25]: 5.45 mg/mL | Activity [26]: Non-Toxic | Activity [27]: 29.93 U/L | Activity [28]: Non-Toxic | Activity [29]: Non-Toxic | Activity [30]: 281.72 U/L | selectivity ratio [31]: 30.7 | Activity [32]: 130.21 mg/dL | Activity [33]: Non-Toxic
